Screening data from PubChem BioAssay.
TbMetRS inhib: Trypanosoma brucei MetRS inhibition. purified T. brucei MetRS, ATP depletion, Kinase-Glo luminescence. inhibition, % at 11.9 µM. 360,000 tested, 0.4% active. AID 624268;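 active means inhibition above a per-plate cutoff of the control wells' mean inhibition plus 3 SD, cut at about 5.5% in these data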;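 further: 0% = DMSO wells median and 100% = median of wells with control inhibitor compound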
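Material – parasite MetRS enzyme · Medium – HEPES-MgCl2-KCl buffer plus DTT, spermine, BSA, pyrophosphatase · Reagent – ATP, methionine and E. coli bulk tRNA substrates · Times – 15 min enzyme-compound preincubation, 2 h reaction, 10 min detection, 25 °C · Measured by – luminescence of leftover ATP · Evaluation – percent inhibition relative to median high and low control wells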
SKN-1 inh: blocks SKN-1 activity in C. elegans. C. elegans VP596 Pgst-4::GFP/RFP ratio, acrylamide-induced, 24 h. inhibition, % at 21.8 µM. 360,000 tested, 0.49% active. AID 624304;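 active means interference check ratio from 0.5 to 1.5 plus GFP to RFP signal ratio inhibition reaching or exceeding a fixed threshold, cut at about 30% in these data, passing the limit was not always enough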
hiPSC survival: hiPSC single-cell survival enhancement. ATPlite luminescence; 100% = ROCK inhibitor wells, 0% = DMSO. survival enhancement, % at 20 µM. 360,000 tested, 0.044% active. AID 602274; in the data active means survival enhancement above about 18%;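 further: cells exposed to compounds for 16 hours before the ATP read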
E coli Lon inh: E. coli protease La inhibition; purified E. coli Lon protease, fluorescence polarization; inhibition, % at 7.94 µM; 360,000 tested, 0.42% active; in the data active means inhibition above about 13%, passing the limit was not always enough;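 further: 0% = enzyme with probe and DMSO and 100% = no enzyme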
Target sequence (P0A9M0 whole entry, looked up): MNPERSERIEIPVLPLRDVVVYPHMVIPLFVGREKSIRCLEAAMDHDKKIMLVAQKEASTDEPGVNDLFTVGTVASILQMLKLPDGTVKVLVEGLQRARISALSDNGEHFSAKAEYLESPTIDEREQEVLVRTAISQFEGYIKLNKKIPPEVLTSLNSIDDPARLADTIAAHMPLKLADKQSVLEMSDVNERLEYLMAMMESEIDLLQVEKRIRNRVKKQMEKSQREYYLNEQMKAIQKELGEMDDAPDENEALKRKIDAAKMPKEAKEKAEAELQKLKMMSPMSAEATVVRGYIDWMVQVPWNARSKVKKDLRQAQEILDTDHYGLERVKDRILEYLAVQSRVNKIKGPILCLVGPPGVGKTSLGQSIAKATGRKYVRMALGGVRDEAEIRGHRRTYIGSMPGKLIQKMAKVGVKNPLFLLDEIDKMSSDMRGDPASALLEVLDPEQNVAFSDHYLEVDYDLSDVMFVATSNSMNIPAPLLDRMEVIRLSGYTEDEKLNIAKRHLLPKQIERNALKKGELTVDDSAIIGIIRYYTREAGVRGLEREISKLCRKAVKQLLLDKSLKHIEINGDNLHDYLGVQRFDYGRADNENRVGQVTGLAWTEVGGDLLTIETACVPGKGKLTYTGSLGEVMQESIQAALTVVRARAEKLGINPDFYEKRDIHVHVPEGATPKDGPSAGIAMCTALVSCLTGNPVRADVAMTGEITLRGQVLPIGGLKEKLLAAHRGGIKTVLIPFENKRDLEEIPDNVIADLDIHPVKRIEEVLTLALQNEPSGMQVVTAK
PREPL inhibitor: inhibitors of human prolyl oligopeptidase-like enzyme PREPL; recombinant PREPL, fluorescence polarization activity-based probe; Q4J6C6; 320,000 tested, 0.68% active; inhibition, % at 5.96 µM; in the data active means inhibition above about 43%;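 further: 0% = enzyme with DMSO and 100% = wells lacking enzyme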
MT1-MMP act inh: inhibitors of human MT1-MMP activation. HT1080 RFP-PRO-GFP cells, GFP/RFP ratio fluorescence, overnight; percent of plate control window, DMSO zero. P50281. 360,000 tested, 0.061% active. AID 651647. GFP/RFP ratio change, % at 20 µM;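 active means GFP/RFP ratio change of at least 30% with cell ATP level not reduced by more than half and red fluorescence within 50% of control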
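Compound: 20 µM single dose, 1% DMSO / System: HT1080 RFP-PRO-GFP cells / Controls: DMSO and RFP-L50D-GFP cell wells / Read-out basis: GFP/RFP fluorescence ratio / Schedule: overnight compound exposure at 37 °C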
* = called active by the depositor. Compounds with a hit are over-represented: about 1.8% of the library has one in this group of screens.

How did CCN(CC)C(=O)C1=C(C)N(CCCOC)C(=O)C(CC(=O)NC(c2ccccc2)c2ccccc2)C1 (centres undefined) do in these assays?
TbMetRS inhib: 0; SKN-1 inh: 2; hiPSC survival: 3; E coli Lon inh: 0; MT1-MMP act inh: -1

Results for CCCCc1ccc(NC(=O)COC(=O)c2ccc3ncsc3c2)cc1 ?
TbMetRS inhib: 0; SKN-1 inh: -2; hiPSC survival: 1; E coli Lon inh: -1; MT1-MMP act inh: 4

What do the screens show for `O=C(CNc1ccc(Br)cc1)c1ccccc1`?
TbMetRS inhib: 0; SKN-1 inh: 36*; hiPSC survival: -1; E coli Lon inh: -6; PREPL inhibitor: 7; MT1-MMP act inh: -2

What do the screens show for `Cc1ccccc1C(N)=O`?
TbMetRS inhib: -1; SKN-1 inh: 0; hiPSC survival: 0; E coli Lon inh: 3; MT1-MMP act inh: -5

What do the screens show for `COc1ccc2[nH]c(CN3CCN(CCC(C)C)C(CCO)C3)c(C)c2c1` (centres undefined)?
TbMetRS inhib: 0; SKN-1 inh: -3; hiPSC survival: -1; E coli Lon inh: 5; PREPL inhibitor: 29; MT1-MMP act inh: 3

Results for CCCCCn1nnnc1-c1nc2cc(C)c(C)cc2[nH]c1=O ?
TbMetRS inhib: -1; SKN-1 inh: -4; hiPSC survival: 0; E coli Lon inh: -2; MT1-MMP act inh: 6

How did CCCCCCn1c(N2CCN(c3cccc(Cl)c3)CC2)nc2c1c(=O)[nH]c(=O)n2C do in these assays?
TbMetRS inhib: 0; SKN-1 inh: 38*; hiPSC survival: 6; E coli Lon inh: 4; PREPL inhibitor: 42; MT1-MMP act inh: 4

What do the screens show for `COc1ccc(C(C)C)cc1S(=O)(=O)n1cnc(C)c1`?
TbMetRS inhib: 0; SKN-1 inh: 40*; hiPSC survival: 0; E coli Lon inh: -6; PREPL inhibitor: 2; MT1-MMP act inh: 2

What do the screens show for `Cc1ccc2nc(-c3cccc(Br)c3)c(Cc3cccc(Cl)c3)n2c1`?
TbMetRS inhib: -1; SKN-1 inh: 18; hiPSC survival: -3; E coli Lon inh: -10; MT1-MMP act inh: -2

What do the screens show for `O=C(Cc1ccc(F)cc1)N1CCN(c2ccc(F)cc2)CC1`?
TbMetRS inhib: 2; SKN-1 inh: 10; hiPSC survival: 0; E coli Lon inh: -5; PREPL inhibitor: -4; MT1-MMP act inh: 3

How did Nc1ccc(C(=O)OCCCc2nc3cc4ccccc4cc3[nH]2)cc1 do in these assays?
TbMetRS inhib: 4; SKN-1 inh: 7; hiPSC survival: 2; E coli Lon inh: -3; PREPL inhibitor: 17; MT1-MMP act inh: 7

Results for ClCC1=Nc2cccc3cccc(c23)N1 ?
PREPL inhibitor: 13

How did OC(c1ccccc1)(c1ccccc1)C1CCN(CCCOc2ccc3c(c2)CCCC3)CC1 do in these assays?
TbMetRS inhib: -1; SKN-1 inh: 4; hiPSC survival: 0; E coli Lon inh: 9; MT1-MMP act inh: -18

What do the screens show for `O=c1[nH]ncn2cccc12`?
TbMetRS inhib: 0; SKN-1 inh: 46*; hiPSC survival: 5; E coli Lon inh: -2; PREPL inhibitor: 3; MT1-MMP act inh: -4

Results for CCCCN1/C(=C/c2ccc3ccccc3[n+]2CC)Sc2ccccc21 ?
TbMetRS inhib: 0; SKN-1 inh: 36*; hiPSC survival: -1; E coli Lon inh: -63; MT1-MMP act inh: -151

What do the screens show for `COc1cccc(-c2nc3ccc([N+](=O)[O-])cc3o2)c1`?
TbMetRS inhib: 0; SKN-1 inh: 0; hiPSC survival: 0; E coli Lon inh: -3; PREPL inhibitor: 9; MT1-MMP act inh: -6

Results for Cc1ccccc1-n1c(O)c(/C=N/N2CCCCC2c2cccnc2)c(=O)[nH]c1=O (centres undefined) ?
TbMetRS inhib: -1; SKN-1 inh: -3; hiPSC survival: 0; E coli Lon inh: -21; PREPL inhibitor: 8
